Measured values: ChEMBL document CHEMBL3813689, “Discovery of Potent Benzofuran-Derived Diapophytoene Desaturase (CrtN) Inhibitors with Enhanced Oral Bioavailability for the Treatment of Methicillin-Resistant Staphylococcus aureus (MRSA) Infections” (J Med Chem, 2016)
Calls of active or inactive are those of the source. No cut-off for these calls is given here.

Key:
[1] = Terminal half life in Sprague-Dawley rat at 5 mg/kg, iv administered as single dose; type: ADME, organism-based; details: in vivo, read-out: beta t1/2 (converted)
How it was run: (§1)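 Male SD rats, 3 per group, single iv 5 mg/kg or oral 10 mg/kg. Blood sampled 0.083 (iv only), 0.25, 0.5, 1, 2, 4, 6, 8, 24 h postdose; plasma separated at 4 °C, stored −80 °C, analysed within 1 week. Parameters from plasma concentration-time data; F from dose-normalized AUC, oral vs iv.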

[2] = tested on: Staphylococcus aureus; test: Sensitization of methicillin-resistant Staphylococcus aureus USA300 LAC to H2O2 assessed as reduction in bacterial survival at 1 uM measured after 24 hrs relative to control; type: functional
How it was run: (§2)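 Strains grown 24 h in TSB with or without inhibitor, washed twice in PBS, then diluted to 4 × 10^6 CFU per 250 µL reaction. H2O2 added to a final 1.5%. Tubes sealed and held 30 min at 37 °C. Reaction stopped with 1000 U/mL catalase. Survivors counted as CFU by serial dilution on TSA plates and compared with untreated (mock) bacteria.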

[3] = Cytotoxicity against human WI38 cells measure after 72 hrs by SRB assay; type: cell-based; details: WI-38, 72 h
[4] = tested on: Staphylococcus aureus; test: Suppression in survival of methicillin-resistant Staphylococcus aureus Mu50 at 0.05 mM measured after overnight incubation by spectrophotometric method; type: ADME, organism-based; details: 50 µM
How it was run: (§3)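 Compound from 20 mM DMSO stock diluted in TSB to final 0.2 or 0.05 mM; DMSO growth controls; paraffin overlay. Overnight cultures inoculated to final OD600 ≈ 0.05; incubated at 37 °C overnight with OD600 read every 30 min.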

[5] = biological target: T1, 4,4'-diapophytoene desaturase (4,4'-diaponeurosporene-forming) (Staphylococcus aureus (strain Newman)) (UniProt O07855); details: Staphylococcus aureus subsp. aureus str. Newman; 1 uM
T1 sequence (whole entry): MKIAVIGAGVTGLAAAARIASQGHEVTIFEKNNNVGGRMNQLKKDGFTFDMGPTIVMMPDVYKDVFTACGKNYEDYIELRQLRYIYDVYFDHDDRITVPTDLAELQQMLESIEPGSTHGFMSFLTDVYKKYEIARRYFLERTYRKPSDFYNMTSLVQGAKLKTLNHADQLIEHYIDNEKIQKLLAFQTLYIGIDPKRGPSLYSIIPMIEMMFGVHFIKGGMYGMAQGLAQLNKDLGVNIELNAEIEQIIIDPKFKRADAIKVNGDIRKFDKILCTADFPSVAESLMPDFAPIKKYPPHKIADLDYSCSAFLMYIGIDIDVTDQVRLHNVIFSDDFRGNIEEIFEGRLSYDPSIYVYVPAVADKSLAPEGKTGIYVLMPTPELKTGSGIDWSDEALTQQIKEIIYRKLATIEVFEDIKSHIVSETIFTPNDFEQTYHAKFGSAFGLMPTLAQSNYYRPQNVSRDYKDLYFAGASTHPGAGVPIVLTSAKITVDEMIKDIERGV

[6] = tested on: Staphylococcus aureus; test: Inhibition of staphyloxanthin pigment formation in methicillin-resistant Staphylococcus aureus USA300 LAC after 48 hrs by spectrophotometric method; type: functional, organism-based
How it was run: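 MRSA grown in 4 mL TSB with 40 µL compound (2-fold serial dilutions from 20 mM DMSO stock) at 37 °C for 48 h, triplicate. Cells washed twice in PBS, pigment extracted with methanol, OD450 measured; IC50 from dose-response fit.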

[7] = tested on: Staphylococcus aureus; test: Sensitization of methicillin-resistant Staphylococcus aureus Mu50 to H2O2 assessed as bacterial survival at 1 uM measured after 24 hrs (reference value: 25.3%); type: functional; details: Mu50, 24 h
[8] = Cytotoxicity against HMEC1 measure after 72 hrs by SRB assay; details: Homo sapiens, HMEC-1, 72 h
[9] = tested on: Staphylococcus aureus; test: Antibacterial activity against Staphylococcus aureus USA400 MW2 infected Balb/c mouse assessed as reduction of bacterial survival in liver at 1.3 mg, ip bid administered for 4.5 days followed by bacterial infection measured after 5 days; type: functional
How it was run: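 Female BALB/c mice, 6–8 weeks. Compound in sterile water ip once and every 12 h for 108 h, total 50 or 200 mg/kg; water controls. Infected 12 h after first dose with 4 × 10^7 CFU USA400 MW2 (100 µL). Killed 5 days post infection; liver or kidney CFU counted on TSA after homogenising in PBS/0.1% Triton X-100. n = 13; two-tailed Mann-Whitney.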

[10] = tested on: Staphylococcus aureus; test: Suppression in growth of methicillin-resistant Staphylococcus aureus Mu50 at 0.05 mM measured after overnight incubation by spectrophotometric method; type: organism-based; details: 50 µM; how it was run: as §3
[11] = tested on: Staphylococcus aureus; test: Sensitization of Staphylococcus aureus USA300 LAC to immune clearance in human whole blood assessed as reduction in bacterial survival at 1 uM […] relative to control; type: functional
[12] = Aqueous solubility of the compound by HPLC method; type: physicochemical
How it was run: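 Calibration with standards at 50, 100, 200, 400 and 800 µg/mL in methanol (peak area vs concentration). 10 mg solid stirred in 1 mL pure water for 24 h, more added if still clear; syringe-filtered, 10 µL injected; solubility read from calibration curve.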

[13] = tested on: Staphylococcus aureus; test: Sensitization of Staphylococcus aureus USA300 LAC to immune clearance in human whole blood assessed as bacterial survival at 1 uM measured after 24 hrs (reference value: 12.2%); type: functional
[14] = tested on: Staphylococcus aureus; test: Sensitization of methicillin-resistant Staphylococcus aureus Mu50 to immune clearance in human whole blood assessed as bacterial survival at 1 uM measured after 24 hrs (reference value: 16.1%); type: functional
[15] = tested on: Staphylococcus aureus; test: Suppression in growth of methicillin-resistant Staphylococcus aureus USA400 MW2 at 0.05 mM measured after overnight incubation by spectrophotometric method; type: organism-based; details: 50 µM; how it was run: as §3
[16] = tested on: Staphylococcus aureus; test: Suppression in growth of Staphylococcus aureus Newman at 0.2 mM measured after overnight incubation by spectrophotometric method; type: organism-based; details: in vitro, 200 µM; how it was run: as §3
[17] = tested on: Staphylococcus aureus; test: Sensitization of methicillin-resistant Staphylococcus aureus Mu50 to H2O2 assessed as reduction in bacterial survival at 1 uM measured after 24 hrs relative to control; type: functional; how it was run: as §2
[18] = Total plasma clearance in Sprague-Dawley rat at 5 mg/kg, iv administered as single dose; type: ADME, organism-based; how it was run: as §1
[19] = biological target: Voltage-gated inwardly rectifying potassium channel KCNH2 (Homo sapiens, UniProt Q12809); test: Inhibition of human ERG expressed in CHO cells by Qpatch-clamp method; type: cell-based
[20] = tested on: Staphylococcus aureus; test: Sensitization of methicillin-resistant Staphylococcus aureus USA400 MW2 to H2O2 assessed as bacterial survival at 1 uM measured after 24 hrs (reference value: 11.7%); type: functional; details: MW2, 24 h
[21] = tested on: Rattus norvegicus; test: Dose normalized AUC (0 to infinity) in Sprague-Dawley rat at 5 mg/kg, iv administered as single dose; type: ADME, organism-based; details: in vivo; how it was run: as §1
[22] = tested on: Staphylococcus aureus; test: Antibacterial activity against Staphylococcus aureus Newman infected Balb/c mouse assessed as reduction of bacterial survival in heart at 5.2 mg, ip bid administered for 4.5 days followed by bacterial infection measured after 5 days; type: functional
How it was run: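 Female BALB/c mice, 6–8 weeks, dosed ip with compound in sterile water once and every 12 h for 108 h; water vehicle controls. Challenged 12 h after first dose with 1 × 10^7 CFU Newman by retro-orbital injection. Kidneys and hearts homogenised in PBS/0.1% Triton X-100 and plated on TSA for CFU. n = 13 mice; two-tailed Mann-Whitney.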

Chain of Voltage-gated inwardly rectifying potassium channel KCNH2 (Q12809 whole entry): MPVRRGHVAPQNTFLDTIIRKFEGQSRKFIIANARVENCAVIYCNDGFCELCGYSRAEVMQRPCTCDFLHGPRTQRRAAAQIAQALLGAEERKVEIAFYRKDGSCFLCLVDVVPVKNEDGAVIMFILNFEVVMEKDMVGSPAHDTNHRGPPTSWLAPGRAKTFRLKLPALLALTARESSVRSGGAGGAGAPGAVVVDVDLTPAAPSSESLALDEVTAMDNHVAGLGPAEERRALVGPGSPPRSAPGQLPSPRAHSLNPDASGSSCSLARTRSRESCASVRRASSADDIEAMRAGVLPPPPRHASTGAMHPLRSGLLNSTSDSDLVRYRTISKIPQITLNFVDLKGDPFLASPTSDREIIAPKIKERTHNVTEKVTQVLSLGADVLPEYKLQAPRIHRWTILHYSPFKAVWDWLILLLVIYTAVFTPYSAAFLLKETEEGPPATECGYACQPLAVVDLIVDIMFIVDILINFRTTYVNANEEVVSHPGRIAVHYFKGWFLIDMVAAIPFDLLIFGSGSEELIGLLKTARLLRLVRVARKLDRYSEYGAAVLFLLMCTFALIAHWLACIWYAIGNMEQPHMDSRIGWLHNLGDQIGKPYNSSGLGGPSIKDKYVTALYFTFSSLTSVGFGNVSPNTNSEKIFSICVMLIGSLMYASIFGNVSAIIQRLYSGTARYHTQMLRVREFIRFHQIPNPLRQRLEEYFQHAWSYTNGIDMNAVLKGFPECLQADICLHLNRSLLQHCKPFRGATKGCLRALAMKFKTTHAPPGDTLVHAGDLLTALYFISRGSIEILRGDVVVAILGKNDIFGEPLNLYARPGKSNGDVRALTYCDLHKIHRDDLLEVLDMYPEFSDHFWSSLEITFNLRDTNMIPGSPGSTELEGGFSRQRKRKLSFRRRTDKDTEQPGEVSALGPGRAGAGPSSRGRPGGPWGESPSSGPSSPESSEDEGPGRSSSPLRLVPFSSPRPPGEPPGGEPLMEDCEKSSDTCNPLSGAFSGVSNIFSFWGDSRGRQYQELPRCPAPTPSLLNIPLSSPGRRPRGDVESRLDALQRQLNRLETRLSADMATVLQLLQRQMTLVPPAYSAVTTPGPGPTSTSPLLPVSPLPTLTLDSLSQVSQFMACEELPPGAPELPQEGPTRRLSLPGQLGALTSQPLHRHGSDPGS

In the case of `CN(C/C=C/c1ccc(C(F)(F)F)cc1)Cc1cccc2ccoc12.Cl`, the half-life [1] is reported as 8.23 h, the “fold change (FC)” value [2] is reported as 20 and the IC50 [3] is reported as 47.9 µM. For the same molecule, the Activity [4] was “Non-toxic”, the inhibition [5] was “Active” and the IC50 [6] was 0.00339 µM. The survival at 1 µM [7] was 4.3%, the IC50 [8] was 67.1 µM and the Activity [9] was 0.71 deltalog10CFU. The Activity [10] was “Non-toxic”, the “fold change (FC)” value [11] was 10 and the solubility [12] was 10000 µg/mL. For the same molecule, the survival at 1 µM [13] was 1.2%, the survival at 1 µM [14] was 3% and the Activity [15] was “Non-toxic”. The Activity [16] was “Non-toxic”, the “fold change (FC)” value [17] was 6 and the clearance [18] was 54.3 mL/min/kg. The IC50 [19] was 3.71 µM, the survival at 1 µM [20] was 0.6% and the AUC/dose [21] was 1299.47 ng/mL.hr/(mg/kg). The Activity [22] was 1.01 deltalog10CFU.
